Experimental data published in article PMC5463454 (Cancer discovery, 2016).
“And” between values parts separate entries of the source, which are not always exact repeats. Equal entries are not always repeated. Where two headings read alike, the source gives them in different places.

Key:
other relevant kinases = details: cited from earlier work
[1] = system: colon cancer cell line HCT116 (KRAS G13D, PIK3CA H1047R); experiment: Xenograft growth; type: in vivo, mice; details: KRAS G13D and PIK3CA H1047R
[2] = in vivo
clinical = type: in vivo; details: for half-life / AUC(0-t) / Cmax / Tmax: human, plasma, oral
[3] = system: breast cancer cell line KPL4 (PIK3CA H1047R); experiment: Xenograft growth; type: in vivo, mice
[4] = system: all three isoforms of AKT; details: cited from earlier work
[5] = system: melanoma cell line 537Mel (PTEN-null); experiment: Xenograft growth; type: in vivo, mice; details: 537Mel PTEN-null melanoma xenograft, QD, dose-dependent
AKT pathway effectors = experiment: RPPA of paired pretreatment and on-treatment tumor biopsies; type: in vivo, human
In short: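 Patients with solid tumours took test compound orally once daily, 21 days on/7 off per 28-day cycle. At doses ≥100 mg, three consenting patients per cohort had needle core biopsies at baseline and on cycle 1 days 15–21. Cores were snap-frozen and profiled by RPPA for pAKT, pGSK3β, pPRAS40, pmTOR, p4EBP1, pS6 and pERK, comparing on-treatment with paired pretreatment samples.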

protein kinase A = details: cited from earlier work
[6] = system: target lesions of metastatic breast cancer; experiment: [18F]FDG-PET metabolic response; type: in vivo, human; details: 600 mg
[7] = Phase I safety and tolerability
cancer cell lines = experiment: Cell viability assay; type: cell-based
glucose and insulin = experiment: Blood glucose, insulin and HbA1c; type: in vivo, human
[8] = 100 mg (n = 2), steady state, individual values
[9] = 100 mg, Day 15, 100 mg (n = 2), steady state, individual values

## CC(C)NC[C@@H](C(=O)N1CCN(c2ncnc3c2[C@H](C)C[C@H]3O)CC1)c1ccc(Cl)cc1 [Ipatasertib]
Other relevant kinases
  selectivity over other relevant kinases: greater than 100 fold
[1]
  tumor growth in vivo: does not suppress the growth
[1]; listed as ipatasertib
  tumor growth in vivo: less effective in suppressing the growth
[2]; human
  Any AE, grade ≥2 ipatasertib-related: 34 (67) Number (%) of patients
  Asthenia, grade ≥2 ipatasertib-related: 13 (25) Number (%) of patients
  Decreased appetite, grade ≥2 ipatasertib-related: 3 (6) Number (%) of patients
  Diarrhea, grade ≥2 ipatasertib-related: 18 (35) Number (%) of patients
  Hyperglycemia, grade ≥2 ipatasertib-related: 5 (10) Number (%) of patients
  Nausea, grade ≥2 ipatasertib-related: 14 (27) Number (%) of patients
  Rash, grade ≥2 ipatasertib-related: 3 (6) Number (%) of patients
  Vomiting, grade ≥2 ipatasertib-related: 3 (6) Number (%) of patients
  grade ≥2 AE related to ipatasertib: asthenia: 25%
  grade ≥2 AE related to ipatasertib: decreased appetite: 6%
  grade ≥2 AE related to ipatasertib: diarrhea: 35%
  grade ≥2 AE related to ipatasertib: hyperglycemia: 10%
  grade ≥2 AE related to ipatasertib: nausea: 27%
  grade ≥2 AE related to ipatasertib: rash: 6%
  grade ≥2 AE related to ipatasertib: vomiting: 6%
  patients who discontinued for ipatasertib-related AEs: 4%
  patients with AEs that led to dose reduction: 16%
  patients with at least one AE of any grade related to ipatasertib: 92%
  serious adverse event: grade 2 renal failure, share of patients: 2%
  serious adverse event: grade 3 asthenia, share of patients: 2%
  serious adverse event: grade 3 diarrhea, share of patients: 2%
  serious adverse event: grade 3 hyperglycemia, share of patients: 2%
  serious adverse event: grade 3 toxic skin eruption, share of patients: 2%
  time to onset of first grade 1–2 nausea or first grade 1 diarrhea: ≤ 7 days
  time to onset of higher grades of nausea and diarrhea: ≤ 14 days
  time to onset of worst grade of fatigue (grade 3) and rash (grade 2): 7 to 14 days
[2]
  colitis or pneumonitis: No cases
  serious adverse events (SAE) related to ipatasertib, total: Five serious adverse events
clinical; 25 mg (n = 3), geometric mean (%CV)
  Accumulation ratio, AUC0–24,ss (day 15)/AUC0–24 (day 1): 2.78 (15.7%)
clinical; 50 mg (n = 3), geometric mean (%CV)
  Accumulation ratio, AUC0–24,ss (day 15)/AUC0–24 (day 1): 2.43 (32.1%)
clinical; [8]
  AUC0–24,ss, Day 15: 568 ng·h/mL and 239 ng·h/mL
  Cmax, Day 15: 53.0 ng/mL
clinical; 100 mg (n = 2), individual values
  Accumulation ratio, AUC0–24,ss (day 15)/AUC0–24 (day 1): 2.57 and 0.927
clinical; 100 mg, most sensitive preclinical models
  clinical exposure relative to preclinical efficacy: equivalent to TGI 60
clinical; 200 mg (n = 3), geometric mean (%CV)
  Accumulation ratio, AUC0–24,ss (day 15)/AUC0–24 (day 1): 2.44 (28.1%)
clinical; 400 mg (n = 3), geometric mean (%CV)
  Accumulation ratio, AUC0–24,ss (day 15)/AUC0–24 (day 1): 1.95 (36.5%)
clinical; 600 mg (n = 7), single dose, geometric mean (range)
  t1/2, Day 1: 45.8 (36.7–55.0) h
clinical; 600 mg (n = 7), geometric mean (%CV)
  Accumulation ratio, AUC0–24,ss (day 15)/AUC0–24 (day 1): 1.80 (73.6%)
clinical; 800 mg (n = 5), geometric mean (%CV)
  Accumulation ratio, AUC0–24,ss (day 15)/AUC0–24 (day 1): 2.22 (20.0%)
clinical; doses of 200 mg to 800 mg
  mean accumulation ratio (AUC0–24,ss/AUC0–24, day 1), range over doses: 1.80 to 2.44
clinical
  half-life: 31.9 to 53 h
clinical; 25 mg
  half-life: 4.46 h
clinical; 25 mg, AUC0–24, Day 1, 25 mg (n = 3), single dose, geometric mean (%CV)
  AUC(0-t): 31.8 ng·h/mL
clinical; 25 mg, AUC0–24,ss, Day 15, 25 mg (n = 3), steady state, geometric mean (%CV)
  AUC(0-t): 88.3 ng·h/mL
clinical; 25 mg, Day 1, 25 mg (n = 3), single dose, geometric mean (%CV)
  Cmax: 8.93 ng/mL
clinical; 25 mg, Day 15, 25 mg (n = 3), steady state, geometric mean (%CV)
  Cmax: 8.92 ng/mL
clinical; 25 mg, Day 1, 25 mg (n = 3), single dose, median (range)
  Tmax: 0.5 h
clinical; 25 mg, Day 15, 25 mg (n = 3), steady state, median (range)
  Tmax: 0.5 h
clinical; 50 mg
  half-life: 10.1 h
clinical; 50 mg, AUC0–24, Day 1, 50 mg (n = 3), single dose, geometric mean (%CV)
  AUC(0-t): 70.3 ng·h/mL
clinical; 50 mg, AUC0–24,ss, Day 15, 50 mg (n = 3), steady state, geometric mean (%CV)
  AUC(0-t): 171 ng·h/mL
clinical; 50 mg, Day 1, 50 mg (n = 3), single dose, geometric mean (%CV)
  Cmax: 13.3 ng/mL
clinical; 50 mg, Day 15, 50 mg (n = 3), steady state, geometric mean (%CV)
  Cmax: 33.9 ng/mL
clinical; 50 mg, Day 1, 50 mg (n = 3), single dose, median (range)
  Tmax: 2.92 h
clinical; 50 mg, Day 15, 50 mg (n = 3), steady state, median (range)
  Tmax: 1 h
clinical; 100 mg
  half-life: 31.9 h
clinical; 100 mg, AUC0–24, Day 1, 100 mg (n = 3), single dose, geometric mean (%CV)
  AUC(0-t): 260 ng·h/mL
clinical; 100 mg, Day 1, 100 mg (n = 3), single dose, geometric mean (%CV)
  Cmax: 59.8 ng/mL
clinical; [9]
  Cmax: 76.2 ng/mL
  Tmax: 0.5 to 0.67 h
clinical; 100 mg, Day 1, 100 mg (n = 3), single dose, median (range)
  Tmax: 2.97 h
clinical; 200 mg
  half-life: 39.1 h
clinical; 200 mg, AUC0–24, Day 1, 200 mg (n = 3), single dose, geometric mean (%CV)
  AUC(0-t): 726 ng·h/mL
clinical; 200 mg, AUC0–24,ss, Day 15, 200 mg (n = 3), steady state, geometric mean (%CV)
  AUC(0-t): 1770 ng·h/mL
clinical; 200 mg, Day 1, 200 mg (n = 3), single dose, geometric mean (%CV)
  Cmax: 130 ng/mL
clinical; 200 mg, Day 15, 200 mg (n = 3), steady state, geometric mean (%CV)
  Cmax: 183 ng/mL
clinical; 200 mg, Day 1, 200 mg (n = 3), single dose, median (range)
  Tmax: 3 h
clinical; 200 mg, Day 15, 200 mg (n = 3), steady state, median (range)
  Tmax: 1 h
clinical; 400 mg
  half-life: 53 h
clinical; 400 mg, AUC0–24, Day 1, 400 mg (n = 3), single dose, geometric mean (%CV)
  AUC(0-t): 1650 ng·h/mL
clinical; 400 mg, AUC0–24,ss, Day 15, 400 mg (n = 3), steady state, geometric mean (%CV)
  AUC(0-t): 3210 ng·h/mL
clinical; 400 mg, Day 1, 400 mg (n = 3), single dose, geometric mean (%CV)
  Cmax: 506 ng/mL
clinical; 400 mg, Day 15, 400 mg (n = 3), steady state, geometric mean (%CV)
  Cmax: 838 ng/mL
clinical; 400 mg, Day 1, 400 mg (n = 3), single dose, median (range)
  Tmax: 1 h
clinical; 400 mg, Day 15, 400 mg (n = 3), steady state, median (range)
  Tmax: 1 h
clinical; 600 mg
  half-life: 45.8 h
clinical; 600 mg, AUC0–24, Day 1, 600 mg (n = 7), single dose, geometric mean (%CV)
  AUC(0-t): 2670 ng·h/mL
clinical; 600 mg, AUC0–24,ss, Day 15, 600 mg (n = 7), steady state, geometric mean (%CV)
  AUC(0-t): 4450 ng·h/mL
clinical; 600 mg, Day 1, 600 mg (n = 7), single dose, geometric mean (%CV)
  Cmax: 488 ng/mL
clinical; 600 mg, Day 15, 600 mg (n = 7), steady state, geometric mean (%CV)
  Cmax: 748 ng/mL
clinical; 600 mg, Day 1, 600 mg (n = 7), single dose, median (range)
  Tmax: 0.58 h
clinical; 600 mg, Day 15, 600 mg (n = 7), steady state, median (range)
  Tmax: 0.83 h
clinical; 800 mg
  half-life: 43.8 h
clinical; 800 mg, AUC0–24, Day 1, 800 mg (n = 7), single dose, geometric mean (%CV)
  AUC(0-t): 3220 ng·h/mL
clinical; 800 mg, AUC0–24,ss, Day 15, 800 mg (n = 5), steady state, geometric mean (%CV)
  AUC(0-t): 6670 ng·h/mL
clinical; 800 mg, Day 1, 800 mg (n = 7), single dose, geometric mean (%CV)
  Cmax: 479 ng/mL
clinical; 800 mg, Day 15, 800 mg (n = 5), steady state, geometric mean (%CV)
  Cmax: 879 ng/mL
clinical; 800 mg, Day 1, 800 mg (n = 7), single dose, median (range)
  Tmax: 2 h
clinical; 800 mg, Day 15, 800 mg (n = 5), steady state, median (range)
  Tmax: 3 h
[3]
  tumor growth in vivo: decreases the growth
[4]
  IC50: 0.005 to 0.018 µM
[5]
  tumor growth in vivo: decreases the growth
AKT pathway effectors; RPPA, 100 mg to 800 mg
  pAKT (Thr308 and Ser473) in on-treatment vs pretreatment biopsies: dose-dependent accumulation
AKT pathway effectors; RPPA, as low as 100 mg
  pERK and pHER3 in on-treatment vs pretreatment biopsies: upregulation
AKT pathway effectors; approximately
  inhibition of multiple AKT targets: > 80%
Protein kinase A
  selectivity over protein kinase A: greater than 600 fold
[6]; HER2-negative MBC
  metabolic PET response in one patient with MBC with AKT1 E17K mutation: complete metabolic PET response
[6]; MBC, cycle 1, 8 of 9 evaluable
  patients with target lesion metabolic PET response (SUVmax decrease ≥20%): 89%
[7]; PO QD, 21/7 dosing schedule
  maximum tolerated dose (MTD): 600 mg
[7]; all doses
  grade 4 AEs or deaths related to ipatasertib: no grade 4 AEs or deaths
Cancer cell lines; read-out: mean IC50 (±SEM), cell viability, cell lines with PTEN loss or PIK3CA mutations, n = 60
  IC50: 4.8 ± 0.56 µM
Cancer cell lines; read-out: mean IC50, cell viability, cells with PIK3CA alterations, n = 40
  IC50: 5 ± 0.71 µM
Cancer cell lines; read-out: mean IC50, cell viability, cells with PTEN alterations, n = 33
  IC50: 3.8 ± 0.73 µM
Cancer cell lines; read-out: mean IC50, cell viability, cells without PIK3CA alterations, n = 60
  IC50: 7.1 ± 0.5 µM
Cancer cell lines; read-out: mean IC50, cell viability, cells without PTEN alterations, n = 67
  IC50: 7.4 ± 0.46 µM
Cancer cell lines; read-out: median IC50, cell viability, cell lines with PTEN loss or PIK3CA mutations, n = 60
  IC50: 2.2 µM
Cancer cell lines; read-out: median IC50, cell viability, cells with PIK3CA alterations, n = 40
  IC50: 2.2 µM
Cancer cell lines; read-out: median IC50, cell viability, cells with PTEN alterations, n = 33
  IC50: 1.3 µM
Cancer cell lines; read-out: median IC50, cell viability, cells without PIK3CA alterations, n = 60
  IC50: 10 µM
Cancer cell lines; read-out: median IC50, cell viability, cells without PTEN alterations, n = 67
  IC50: 10 µM
Glucose and insulin; after ipatasertib dose
  time for glucose and insulin levels to return to baseline: ≤ 6 h
Glucose and insulin; all patients in stage 1
  baseline glucoses after two cycles: did not significantly elevate baseline glucoses
Glucose and insulin; almost all patients dosed with ipatasertib ≥200 mg
  nonfasting blood glucose: transient nonfasting (post-meal) asymptomatic hyperglycemia
Glucose and insulin; including patients at 800 mg
  glycated hemoglobin A1c (HbA1c), end of study vs baseline at screening: did not change significantly
Glucose and insulin; ipatasertib ≥600 mg
  elevation in insulin: up to 500 fold
